The target in test [1] is Heat shock protein HSP 90-beta (Homo sapiens) (UniProt P08238). Nature of the test: Inhibition of HSP90 in human MCF7 cells assessed as induction of HSP90 client protein cRaf degradation after 24 hrs by Western blot analysis. The format is cell-based. A digest of the protocol:
(§1)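 MCF-7 cells exposed 24 h to various concentrations in DMSO (1% final) or vehicle. Cells lysed in RIPA with 1 mM PMSF, 2 mM orthovanadate and protease inhibitors, 1 h on ice, then clarified at 14000g for 10 min at 4 °C; protein by BCA. 20 μg protein run under reducing conditions, blotted to nitrocellulose, probed with specific antibodies plus HRP secondary, read by chemiluminescence; β-actin also probed.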
Background: A western blot detects proteins with antibodies after separation by electrophoresis.

In test [2] the test system is MCF7. Nature of the test: Inhibition of heat shock response-induced increase in HSP90 protein level in human MCF7 cells at 1 to 100 uM after 24 hrs by Western blot analysis. The format is functional, cell-based.
Test [3] deals with MCF7. Nature of the test: Antiproliferative activity against human MCF7 cells after 72 hrs by MTS/PMS assay. The format is functional, cell-based. The settings on record: MCF7, 72 h. A digest of the protocol:
(§2)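 Cells grown at 37 °C in humidified 5% CO2, seeded at 2000/well and left to attach overnight. Compound added at varying concentrations in DMSO (1% final) for 72 h. Viable cells read by MTS/PMS, normalized to 1% DMSO wells as 100% proliferation. IC50 taken from separate experiments run in triplicate.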

Test [4] concerns the target Heat shock protein HSP 90-beta (Homo sapiens) (UniProt P08238). Kind of test: Inhibition of HSP90 in human MCF7 cells assessed as induction of HSP90 client protein Her2 degradation after 24 hrs by Western blot analysis. The class given is cell-based. Put shortly:
as §1

For test [5], the system named is SK-BR-3. Nature of the test: Antiproliferative activity against human SKBR3 cells after 72 hrs by MTS/PMS assay. The class given is functional, cell-based. To be noted: SK-BR-3, 72 h. Put shortly:
as §2

For test [6], the system named is SK-BR-3. Kind of test: Ratio of IC50 for human SK-BR-3 cells to IC50 for human MCF7 cells. The class given is functional.

Active and inactive are the calls of the source. The calls are words filed in the database; no cut-off is given here.

Sequence of Heat shock protein HSP 90-beta (Homo sapiens) (P08238 whole entry): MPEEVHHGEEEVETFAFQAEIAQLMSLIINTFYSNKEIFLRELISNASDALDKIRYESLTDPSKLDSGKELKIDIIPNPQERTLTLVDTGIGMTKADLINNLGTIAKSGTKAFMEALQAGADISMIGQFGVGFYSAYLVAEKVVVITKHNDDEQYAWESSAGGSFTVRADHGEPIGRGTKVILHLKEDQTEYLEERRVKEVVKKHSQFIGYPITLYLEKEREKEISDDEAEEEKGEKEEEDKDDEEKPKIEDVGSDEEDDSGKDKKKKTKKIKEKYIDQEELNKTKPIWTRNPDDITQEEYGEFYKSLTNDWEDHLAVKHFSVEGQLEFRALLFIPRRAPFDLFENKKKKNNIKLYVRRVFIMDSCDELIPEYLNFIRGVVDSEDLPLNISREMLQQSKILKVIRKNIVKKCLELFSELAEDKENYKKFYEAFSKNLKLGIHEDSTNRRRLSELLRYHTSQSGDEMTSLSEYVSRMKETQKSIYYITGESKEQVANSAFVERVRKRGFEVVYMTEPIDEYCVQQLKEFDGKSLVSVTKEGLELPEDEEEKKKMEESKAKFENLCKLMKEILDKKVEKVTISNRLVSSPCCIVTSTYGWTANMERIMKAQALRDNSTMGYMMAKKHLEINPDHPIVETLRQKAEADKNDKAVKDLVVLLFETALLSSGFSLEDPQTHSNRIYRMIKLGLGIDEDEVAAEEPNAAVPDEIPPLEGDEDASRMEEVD

One may read the IC50 as the midpoint of a concentration-inhibition curve. Read a high IC50 as weaker potency in that assay. Regarding `COc1cccc(-c2cc(C(=O)Nc3coc4cc(O[C@@H]5OC(C)(C)[C@H](OC)[C@@H](O)[C@H]5O)ccc4c3=O)ccc2OC)c1`, the Activity result in test [1] and in test [4] was “Dose-dependent effect” in each case. The inhibition result in test [2] was “Active”. Further, the values for the IC50 in test [3] and in test [5] were 25.2 µM and 29 µM, respectively.
Compound `CC(C)=CCc1c(O)cc2occ(-c3ccc4c(c3)OCO4)c(=O)c2c1O` [DERRUBONE] showed a 50% inhibitory concentration (IC50) in test [3] of 11.9 µM.
As to `CC(=O)Oc1ccc2c(=O)c(-c3ccc4c(c3)OCO4)coc2c1`, the IC50 in test [3] and in test [5] was more than 100 µM in each case.
On to `CO[C@@H]1[C@@H](O)[C@@H](O)[C@H](Oc2cc(O)c3c(=O)c(NC(C)=O)coc3c2)OC1(C)C`, for which the IC50 in test [3] and in test [5] was more than 100 µM throughout.
Turning to `CO[C@@H]1[C@@H](O)[C@@H](O)[C@H](Oc2ccc3c(=O)c(-c4ccc5c(c4)OCO5)coc3c2C)OC1(C)C`, the IC50 in test [3] came out at 18.4 µM; in test [5] it was 21.4 µM.
Consider `CO[C@@H]1[C@@H](O)[C@@H](O)[C@H](Oc2ccc3cc(NC(=O)CCCCC(=O)Nc4cc5ccc(O[C@@H]6OC(C)(C)[C@H](OC)[C@@H](O)[C@H]6O)cc5oc4=O)c(=O)oc3c2)OC1(C)C`, for which the IC50 in test [5] amounted to 2 µM. In other words, the single-digit micromolar range.
`COc1cccc(-c2cc(C(=O)Nc3coc4c(C)c(O)ccc4c3=O)ccc2OC)c1`: the IC50 came out at 4.9 µM in test [3] and 44.1 µM in test [5]. The “Ratio IC50” value in test [6] is reported as 1.9.
On to `CO[C@@H]1[C@@H](O)[C@@H](O)[C@H](Oc2cc(O)c3c(=O)c(-c4ccc5c(c4)OCO5)coc3c2)OC1(C)C`, for which the IC50 in test [3] and in test [5] was more than 100 µM in each case.
For `Cc1c(O)ccc2c(=O)c(-c3ccc4c(c3)OCO4)coc12`, the IC50 in test [3] and in test [5] was more than 100 µM throughout.
As to `COc1cccc(-c2cc(C(=O)Nc3cc(=O)c4cc(O[C@@H]5OC(C)(C)[C@H](OC)[C@@H](O)[C@H]5O)ccc4o3)ccc2OC)c1`, the results for the IC50 in test [3] and in test [5] were 14.7 µM and 33.8 µM, respectively.
The corresponding values for `COc1cccc(-c2cc(C(=O)Nc3cc(=O)c4cc(OC(C)=O)ccc4o3)ccc2OC)c1` are more than 100 µM and more than 100 µM.
The corresponding values for `CO[C@@H]1[C@@H](O)[C@@H](O)[C@H](Oc2ccc3c(=O)c(-c4ccc5c(c4)OCO5)coc3c2)OC1(C)C` are 9.2 µM and 18 µM.
For the compound `CC(=O)Nc1cc(=O)c2cc(OC(C)=O)ccc2o1`, the IC50 in test [3] and in test [5] was more than 100 µM throughout.
On to `CC(C)=CCc1cc2c(=O)c(-c3ccc4c(c3)OCO4)coc2cc1O`, for which the 50% inhibitory concentration (IC50) amounted to 13.1 µM in test [3] and 36.5 µM in test [5].
As for `O=c1c(-c2ccc3c(c2)OCO3)coc2cc(O)cc(O)c12`, the 50% inhibitory concentration (IC50) in test [3] was 70 µM; in test [5] it was more than 100 µM.
For `COc1cccc(-c2cc(C(=O)Nc3coc4cc(O)ccc4c3=O)ccc2OC)c1`, the IC50 in test [3] came out at 8.6 µM; in test [5], 37.1 µM. Also, in test [6], the “Ratio IC50” value stood at 1.9.
Take `O=c1c(-c2ccc3c(c2)OCO3)coc2cc(O)ccc12` [PSEUDOBAPTOGENIN]: the IC50 in test [3] and in test [5] was more than 100 µM throughout.
Regarding `CC(=O)Oc1ccc2c(=O)c(-c3ccc4c(c3)OCO4)coc2c1C`, the IC50 in test [3] and in test [5] was more than 100 µM throughout.
Turning to `COc1cccc(-c2cc(C(=O)Nc3coc4cc(O)cc(O)c4c3=O)ccc2OC)c1`, the results for the IC50 in test [3] and in test [5] were 9.7 µM and 21.3 µM, respectively. Besides, the “Ratio IC50” value in test [6] amounted to 1.9.
On to `COc1cccc(-c2cc(C(=O)Nc3coc4c(C)c(OC(C)=O)ccc4c3=O)ccc2OC)c1`, for which the IC50 in test [3] was found to be 4.8 µM; in test [5], 17 µM.
Regarding `CC(=O)Nc1coc2cc(OC(C)=O)cc(O)c2c1=O`, the IC50 in test [3] was 93.7 µM; in test [5] it was more than 100 µM.
Regarding `COc1cccc(-c2cc(C(=O)Nc3coc4cc(OC(C)=O)ccc4c3=O)ccc2OC)c1`, the IC50 in test [3] amounted to 9.5 µM; in test [5] it was 18.4 µM.
The corresponding values for `CO[C@@H]1[C@@H](O)[C@@H](O)[C@H](Oc2ccc3c(=O)c(NC(C)=O)coc3c2C)OC1(C)C` are more than 100 µM and more than 100 µM.
The corresponding values for `COc1cccc(-c2cc(C(=O)Nc3coc4cc(O[C@@H]5OC(C)(C)[C@H](OC)[C@@H](O)[C@H]5O)cc(O)c4c3=O)ccc2OC)c1` are 23.6 µM and 19.4 µM.
The corresponding values for `CC(=O)Nc1coc2c(C)c(OC(C)=O)ccc2c1=O` are more than 100 µM and more than 100 µM.
Turning to `CC(=O)Nc1coc2cc(OC(C)=O)ccc2c1=O`, the IC50 in test [3] and in test [5] was more than 100 µM in each case.
Regarding `CC(=O)Oc1cc(O)c2c(=O)c(-c3ccc4c(c3)OCO4)coc2c1`, the IC50 in test [3] and in test [5] was more than 100 µM each time.
Take `COc1cccc(-c2cc(C(=O)Nc3coc4c(C)c(O[C@@H]5OC(C)(C)[C@H](OC)[C@@H](O)[C@H]5O)ccc4c3=O)ccc2OC)c1`: the 50% inhibitory concentration (IC50) in test [3] came out at 51.6 µM; in test [5], 46 µM.
As for `CC(=O)Nc1cc(=O)c2cc(O)ccc2o1`, the IC50 in test [3] and in test [5] was more than 100 µM in each case.
Take `CC(=O)Nc1coc2cc(O)ccc2c1=O`: the half-maximal inhibitory concentration (IC50) in test [3] and in test [5] was more than 100 µM each time.
With `CC(C)=CCc1cc2c(=O)c(-c3ccc4c(c3)OCO4)coc2c(C)c1O`, the IC50 in test [3] was 49.2 µM; in test [5], more than 100 µM.
Take `CC(=O)Nc1coc2cc(O)cc(O)c2c1=O`: the IC50 in test [3] and in test [5] was more than 100 µM throughout.
Consider `CC(=O)Nc1coc2c(C)c(O)ccc2c1=O`, for which the IC50 in test [3] and in test [5] was more than 100 µM in each case.
With `COc1cccc(-c2cc(C(=O)Nc3coc4cc(OC(C)=O)cc(O)c4c3=O)ccc2OC)c1`, the values for the IC50 in test [3] and in test [5] were 5.1 µM and 3.3 µM, respectively.
For the compound `COc1cccc(-c2cc(C(=O)Nc3cc(=O)c4cc(O)ccc4o3)ccc2OC)c1`, the IC50 in test [3] turned out to be 10.5 µM; in test [5], 19.6 µM.
As for `CO[C@@H]1[C@@H](O)[C@@H](O)[C@H](Oc2ccc3c(=O)c(NC(C)=O)coc3c2)OC1(C)C`, the half-inhibitory concentration (IC50) in test [3] and in test [5] was more than 100 µM each time.
Take `CO[C@@H]1[C@@H](O)[C@@H](O)[C@H](Oc2ccc3oc(NC(C)=O)cc(=O)c3c2)OC1(C)C`: the IC50 in test [3] and in test [5] was more than 100 µM each time.

(Values after ChEMBL document CHEMBL1157681 (Bioorg Med Chem, 2010).)
